Measured values taken from ChEMBL document CHEMBL4219233, “Discovery and evaluation of nNav1.5 sodium channel blockers with potent cell invasion inhibitory activity in breast cancer cells” (Bioorg Med Chem, 2018).

What was measured:
[1] = biological target: T1, Sodium channel protein type 5 subunit alpha (Homo sapiens, UniProt Q14524); assay: Inhibition of neonatal Nav1.5 in human MDA-MB-231 cells assessed as reduction in inward sodium peak current at 10 uM at -100 mV holding potential after 5 to 10 mins by whole cell patch clamp method relative to control; type: cell-based; details: MDA-MB-231, human
Method in brief: (§1)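 Whole-cell voltage clamp is used, with capacitance and series resistance compensated 60% and P/2 leak subtraction. Cells are perifused with PSS (mM: NaCl 140, KCl 4, MgCl2 1, CaCl2 2, NaH2PO4 0.33, glucose 11.1, HEPES 10; pH 7.4), with or without compound (final 0.2% DMSO), for 5–10 min. Peak INa is evoked by 30 ms steps from −100 to −5 mV. Percent block is taken from peak current. The concentration-response over 0.1–100 μM is Hill-fitted.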
Target sequence in this assay (Q14524 whole entry, the tested form may be a part): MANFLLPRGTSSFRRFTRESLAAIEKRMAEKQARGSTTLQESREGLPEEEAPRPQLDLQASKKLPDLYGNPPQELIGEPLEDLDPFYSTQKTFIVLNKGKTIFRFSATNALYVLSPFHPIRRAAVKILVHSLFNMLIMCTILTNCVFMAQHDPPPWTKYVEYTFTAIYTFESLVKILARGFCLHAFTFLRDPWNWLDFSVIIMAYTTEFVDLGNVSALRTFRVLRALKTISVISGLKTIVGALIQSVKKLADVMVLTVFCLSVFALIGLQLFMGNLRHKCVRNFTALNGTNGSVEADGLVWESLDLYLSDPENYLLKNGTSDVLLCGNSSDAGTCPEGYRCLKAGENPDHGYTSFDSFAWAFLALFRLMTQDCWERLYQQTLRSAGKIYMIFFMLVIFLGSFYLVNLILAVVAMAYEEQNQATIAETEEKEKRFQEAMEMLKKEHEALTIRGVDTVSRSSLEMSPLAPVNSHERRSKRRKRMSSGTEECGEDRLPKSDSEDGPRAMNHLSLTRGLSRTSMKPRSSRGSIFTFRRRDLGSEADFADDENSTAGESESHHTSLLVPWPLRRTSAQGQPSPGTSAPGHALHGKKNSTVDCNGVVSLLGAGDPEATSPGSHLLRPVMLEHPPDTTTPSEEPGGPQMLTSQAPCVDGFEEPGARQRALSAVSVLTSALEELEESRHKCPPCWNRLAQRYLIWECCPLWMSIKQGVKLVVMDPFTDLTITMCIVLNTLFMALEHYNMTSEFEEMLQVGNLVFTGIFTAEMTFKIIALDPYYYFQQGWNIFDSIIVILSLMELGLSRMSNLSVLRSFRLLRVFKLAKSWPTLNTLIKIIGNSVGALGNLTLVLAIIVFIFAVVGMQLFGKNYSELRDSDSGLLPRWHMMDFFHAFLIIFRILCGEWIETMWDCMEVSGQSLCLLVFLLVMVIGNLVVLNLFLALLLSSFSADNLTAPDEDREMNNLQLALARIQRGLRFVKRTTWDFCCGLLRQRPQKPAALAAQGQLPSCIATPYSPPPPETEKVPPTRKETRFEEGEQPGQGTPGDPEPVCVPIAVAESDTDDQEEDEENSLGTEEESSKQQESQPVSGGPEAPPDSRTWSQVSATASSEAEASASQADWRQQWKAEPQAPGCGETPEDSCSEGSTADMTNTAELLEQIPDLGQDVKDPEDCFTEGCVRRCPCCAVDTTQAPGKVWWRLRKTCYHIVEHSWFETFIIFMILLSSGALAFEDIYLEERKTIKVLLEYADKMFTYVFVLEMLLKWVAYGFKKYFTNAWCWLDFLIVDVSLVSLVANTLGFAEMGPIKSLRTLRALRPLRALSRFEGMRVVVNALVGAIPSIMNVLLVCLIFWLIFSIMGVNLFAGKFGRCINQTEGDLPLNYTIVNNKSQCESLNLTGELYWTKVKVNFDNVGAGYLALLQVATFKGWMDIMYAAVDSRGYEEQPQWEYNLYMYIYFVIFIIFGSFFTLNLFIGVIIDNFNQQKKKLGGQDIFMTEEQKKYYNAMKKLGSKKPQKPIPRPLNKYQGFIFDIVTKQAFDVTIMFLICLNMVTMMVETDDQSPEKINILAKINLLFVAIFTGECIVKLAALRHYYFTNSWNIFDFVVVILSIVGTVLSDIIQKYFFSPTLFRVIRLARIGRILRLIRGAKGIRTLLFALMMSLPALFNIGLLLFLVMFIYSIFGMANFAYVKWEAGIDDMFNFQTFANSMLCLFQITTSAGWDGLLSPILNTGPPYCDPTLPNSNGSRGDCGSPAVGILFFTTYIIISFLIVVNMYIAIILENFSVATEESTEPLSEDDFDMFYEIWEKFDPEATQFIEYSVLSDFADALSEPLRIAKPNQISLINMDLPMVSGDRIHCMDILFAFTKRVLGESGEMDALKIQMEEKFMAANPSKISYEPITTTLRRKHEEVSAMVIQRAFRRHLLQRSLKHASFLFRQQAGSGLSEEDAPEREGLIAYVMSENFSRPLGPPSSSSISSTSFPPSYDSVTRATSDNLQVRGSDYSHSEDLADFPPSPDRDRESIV

[2] = Cytotoxicity against human MDA-MB-231 cells assessed as reduction in cell viability after 24 hrs by MTS assay; type: cell-based
Method in brief: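 Cells are seeded at 10^4/well in 5% FBS/DMEM and grown 24 h at 37 °C, 5% CO2. They are then exposed 24 h to 1, 5, 10 or […] μM compound or vehicle (0.25% DMSO in PBS), with 5 wells per concentration. MTS is added for 30 min and absorbance read at 490 nm. The maximum non-toxic concentration is judged against vehicle, mean of five repeats.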

[3] = biological target: T1, Sodium channel protein type 5 subunit alpha; assay: Inhibition of neonatal Nav1.5 in human MDA-MB-231 cells assessed as reduction in inward sodium peak current by measuring half inactivation potential at 10 uM at -100 mV holding potential after 5 to 10 mins by whole cell patch clamp method (reference value: -71.6 +/- 0.4 mV); type: cell-based; details: mda-mb-231, 10 µM
Target sequence in this assay (Q14524 whole entry, the tested form may be a part): as above

MDA-MB-231 [4] = assay: Anti-invasive activity against human MDA-MB-231 cells at 1 uM after 24 hrs by Hema staining based microscopic method relative to control; type: functional; details: MDA-MB-231, 24 h
Method in brief: (§2)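 Matrigel-coated transwell invasion chambers are hydrated 2 h at 37 °C, with 5% FBS/DMEM above and 10% FBS/DMEM below as chemoattractant. 4 × 10^4 cells go in the upper chamber. Compound or vehicle (0.2% DMSO in PBS) is added to both chambers. After 24 h at 37 °C, 5% CO2, invaded cells are fixed, Hema-stained and counted in five membrane regions. Counts are normalized to solvent control, mean ± SD.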

[5] = biological target: T1, Sodium channel protein type 5 subunit alpha; assay: Inhibition of neonatal Nav1.5 in human MDA-MB-231 cells assessed as reduction in inward sodium peak current at -100 mV holding potential after 5 to 10 mins by whole cell patch clamp method; type: cell-based; method in brief: as §1
Target sequence in this assay (Q14524 whole entry, looked up, the tested form may be a part): as the sequence (Q14524 whole entry, the tested form may be a part) above

[6] = biological target: T1, Sodium channel protein type 5 subunit alpha; assay: Inhibition of neonatal Nav1.5 in human MDA-MB-231 cells assessed as reduction in inward sodium peak current by measuring half activation potential at 10 uM at -100 mV holding potential after 5 to 10 mins by whole cell patch clamp method (reference value: -33 +/- 1.2 mV); type: cell-based; details: mda-mb-231, 10 µM
Target sequence in this assay (Q14524 whole entry, the tested form may be a part): as above

[7] = biological target: T1, Sodium channel protein type 5 subunit alpha; assay: Irreversible inhibition of neonatal Nav1.5 in human MDA-MB-231 cells assessed as reduction in sodium peak current elecited for membrane depolarization from -100 mV to -5 mV at -100 mV holding potential treated for 5 to 10 mins followed by compound washout by whole cell patch clamp method relative to control; type: cell-based
Method in brief: (§3)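 Whole-cell voltage clamp on MDA-MB-231 cells grown in 5% FBS DMEM, with 60% capacitance and series-resistance compensation and P/2 leak subtraction. Cells were perifused with PSS (mM: NaCl 140, KCl 4, MgCl2 1, CaCl2 2, NaH2PO4 0.33, glucose 11.1, HEPES 10; pH 7.4) with 0.2% DMSO, and compound was applied 5–10 min (final 0.1–100 μM). Peak INa was evoked by 30 ms steps from −100 to −5 mV. Percent block was taken against control, followed by wash-out.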
Target sequence in this assay (Q14524 whole entry, the tested form may be a part): as above

[8] = biological target: T1, Sodium channel protein type 5 subunit alpha; assay: Inhibition of neonatal Nav1.5 in human MDA-MB-231 cells assessed as reduction in inward sodium peak current at 100 uM at -100 mV holding potential after 5 to 10 mins by whole cell patch clamp method relative to control; type: cell-based; details: MDA-MB-231, human; method in brief: as §3
Target sequence in this assay (Q14524 whole entry, the tested form may be a part): as above

[9] = biological target: T1, Sodium channel protein type 5 subunit alpha; assay: Inhibition of neonatal Nav1.5 in human MDA-MB-231 cells assessed as reduction in inward sodium peak current at 1 uM at -100 mV holding potential after 5 to 10 mins by whole cell patch clamp method relative to control; type: cell-based; details: MDA-MB-231, human; method in brief: as §3
Target sequence in this assay (Q14524 whole entry, the tested form may be a part): as above

MDA-MB-231 [10] = assay: Anti-invasive activity against human MDA-MB-231 cells at 0.1 uM after 24 hrs by Hema staining based microscopic method relative to control; type: functional; details: MDA-MB-231, 24 h; method in brief: as §2
[11] = biological target: T1, Sodium channel protein type 5 subunit alpha; assay: Inhibition of neonatal Nav1.5 in human MDA-MB-231 cells assessed as reduction in inward sodium peak current by measuring half activation potential at 10 uM at -100 mV holding potential after 5 to 10 mins by whole cell patch clamp method (reference value: -30.7 +/- 0.9 mV); type: cell-based; details: mda-mb-231, 10 µM
[12] = biological target: T1, Sodium channel protein type 5 subunit alpha; assay: Reversible inhibition of neonatal Nav1.5 in human MDA-MB-231 cells assessed as reduction in sodium peak current elecited for membrane depolarization from -100 mV to -5 mV by measuring remaining current amplitude at 0.1 to 100 uM at -100 mV holding potential treated for 5 to 10 mins followed by compound washout by whole cell patch clamp method relative to control
[13] = biological target: T1, Sodium channel protein type 5 subunit alpha; assay: Inhibition of neonatal Nav1.5 in human MDA-MB-231 cells assessed as reduction in inward sodium peak current by measuring half inactivation potential at 10 uM at -100 mV holding potential after 5 to 10 mins by whole cell patch clamp method (reference value: -66 +/- 2.5 mV); type: cell-based; details: mda-mb-231, 10 µM
MDA-MB-231 [14] = details: Homo sapiens, 30 uM

Structure (SMILES)	inhibition at 10 µM [1] [%]	MNTC at 24 h [2] [µM]	inhibition at 1 µM (MDA-MB-231 [4]) [%]	IC50 [5] [µM]	inhibition at 100 µM [8] [%]	inhibition at 1 µM [9] [%]	inhibition at 0.1 µM (MDA-MB-231 [10]) [%]	further results
CC(C)(C)CCCCNCCCN1CCCCC1	30	10						
Fc1ccc(C(CCCNCCCN2CCCCC2)c2ccc(F)cc2)cc1	50	5	30.3	4.8	> 95	34.9	20	V1/2 [3]: -88.6 mV; V1/2 [6]: -34.9 mV; inhibition (INH) [7]: Dose-dependent effect
Fc1ccc(C(CCCNCCc2ccccc2)c2ccc(F)cc2)cc1	30	10						
Fc1ccc(CCCCNCCCN2CCCCC2)cc1	60	> 25	28	5.9	> 95	25	20	V1/2 [11]: -36.8 mV; Activity [12]: 17.4%; V1/2 [13]: -77.5 mV
NC1=N[C@H](O)[C@H]2[C@H]3O[C@]4(O)O[C@@H]([C@@H](O)[C@@]2(N1)[C@@H]4O)[C@]3(O)CO [TETRODOTOXIN]		30						inhibition (MDA-MB-231 [14]): 31.5%
Fc1ccc(C(CCCNCCCc2ccccc2)c2ccc(F)cc2)cc1	30	10						
